Measured values reported in ChEMBL document CHEMBL1125920, “Synthesis and biological activity of 5-alkyl-1,7,8-trisubstituted-6-fluoroquinoline-3-carboxylic acids” (1991).
Values after ≈ are worked out from the molar mass of the structure shown.

Columns and labels:
[1] = test system: Enterobacter cloacae; assay: Antibacterial activity against gram negative organism, […] (MA2646); type: functional
[2] = test system: Escherichia coli; assay: Antibacterial activity was determined against gram negative organism, E. coli(vogel); type: functional
Summary of the method: (§1)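 MIC by standard microtitration against a panel of 10 representative Gram-negative and Gram-positive organisms; values reported in µg/mL.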

[3] = test system: Klebsiella pneumoniae; assay: Antibacterial activity was determined against gram negative organism, K. pneumoniae (MGH-2); type: functional; summary of the method: as §1
[4] = test system: Mus musculus; assay: In vivo oral protective dose was determined in female charles river CD-1 mice infected with Escherichia coli (vogel); type: functional; conditions: for ED50: Mus musculus, po, read-out: PD50
Summary of the method: (§2)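 Acute lethal systemic infection model in mice; drug given orally by gavage; potency read out as median protective dose (PD50), in mg/kg.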

[5] = test system: Mus musculus; assay: In vivo subcutaneous protective dose was determined in female charles river CD-1 mice infected with Escherichia coli (vogel); type: functional; conditions: sc, read-out: PD50
Summary of the method: (§3)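 Acute lethal systemic infection model in mice; drug given by subcutaneous injection; potency read out as median protective dose (PD50), in mg/kg.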

[6] = test system: Pseudomonas aeruginosa; assay: Antibacterial activity was determined against gram negative organism, Pseudomonas aeruginosa (UI-18); type: functional; summary of the method: as §1
[7] = test system: Bacteria; assay: Antibacterial activity was determined against gram negative organism, Providencia rettgeri. (M1771); type: functional; summary of the method: as §1
[8] = test system: Streptococcus pneumoniae; assay: Antibacterial activity was determined against gram positive organism, Streptococcus pneumoniae (SV-1); type: functional; summary of the method: as §1
[9] = test system: Enterococcus faecalis; assay: Antibacterial activity was determined against gram positive organism, Streptococcus faecalis (MGH-2); type: functional; summary of the method: as §1
[10] = test system: Streptococcus pyogenes; assay: Antibacterial activity was determined against gram positive organism, Streptococcus pyogenes (C203); type: functional; summary of the method: as §1
[11] = test system: Staphylococcus aureus; assay: Antibacterial activity was determined against gram positive organism, Staphylococcus aureus (H228); type: functional; summary of the method: as §1
[12] = test system: Staphylococcus aureus; assay: Antibacterial activity was determined against gram positive organism, Staphylococcus aureus (UC76); type: functional; summary of the method: as §1
[13] = MIC ratio measured as the mean MICs of gram-negative bacteria; type: functional
Summary of the method: (§4)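 Geometric mean of the MICs (µg/mL) over the Gram-negative or the Gram-positive strains of the 10-organism microtitration panel, calculated separately for each class.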

[14] = MIC ratio measured as the mean MICs of gram-positive bacteria; type: functional; summary of the method: as §4
[15] = biological target: DNA gyrase (Escherichia coli) (UniProt P0AES6+P0AES4)
[16] = test system: Mus musculus; assay: In vivo subcutaneous protective dose was determined in female charles river CD-1 mice infected with Streptococcus pneumoniae; type: functional; conditions: sc, read-out: PD50; summary of the method: as §3
[17] = test system: Mus musculus; assay: In vivo oral protective dose was determined in female charles river CD-1 mice infected with Streptococcus pneumoniae; type: functional; conditions: read-out: PD50; summary of the method: as §2

Compound | MIC [1] [µg/mL] | MIC [2] [µg/mL] | MIC [3] [µg/mL] | ED50 [4] [mg/kg] | ED50 [5] [mg/kg] | MIC [6] [µg/mL] | MIC [7] [µg/mL] | MIC [8] [µg/mL] | MIC [9] [µg/mL] | MIC [10] [µg/mL] | MIC [11] [µg/mL] | MIC [12] [µg/mL] | Ratio [13] | Ratio [14] | DNA cleavage [15] [µg/mL] | ED50 [16] [mg/kg] | ED50 [17] [mg/kg] | PD50 [4] [mg/kg]
Cc1c(F)c(N2CCC(N)C2)cc2c1c(=O)c(C(=O)O)cn2C1CC1 (stereo unspecified) | 0.05 (≈ 0.145 µM) | 0.025 (≈ 0.0724 µM) | 0.1 (≈ 0.29 µM) | 9.5 | 0.7 | 0.4 (≈ 1.16 µM) | 0.1 (≈ 0.29 µM) | 0.013 (≈ 0.0376 µM) | 0.4 (≈ 1.16 µM) | 0.025 (≈ 0.0724 µM) | 0.1 (≈ 0.29 µM) | 0.025 (≈ 0.0724 µM) | 0.087 | 0.05 | 0.38 |  |  | 
Cc1c(F)c(N2CCNCC2)c(F)c2c1c(=O)c(C(=O)O)cn2C1CC1 | 0.025 (≈ 0.0688 µM) | 0.025 (≈ 0.0688 µM) | 0.025 (≈ 0.0688 µM) | 0.4 | 0.2 | 0.2 (≈ 0.55 µM) | 0.05 (≈ 0.138 µM) | 0.025 (≈ 0.0688 µM) | 0.05 (≈ 0.138 µM) | 0.05 (≈ 0.138 µM) | 0.025 (≈ 0.0688 µM) | 0.025 (≈ 0.0688 µM) | 0.043 | 0.033 | 2.75 | 13.5 | 14 | 
Cc1c(F)c(N2CCC(N)C2)c(F)c2c1c(=O)c(C(=O)O)cn2C1CC1 (stereo unspecified) | 0.006 (≈ 0.0165 µM) | 0.006 (≈ 0.0165 µM) | 0.013 (≈ 0.0358 µM) | 2 | 0.5 | 0.4 (≈ 1.1 µM) | 0.025 (≈ 0.0688 µM) | 0.003 (≈ 0.00826 µM) | 0.025 (≈ 0.0688 µM) | 0.013 (≈ 0.0358 µM) | 0.013 (≈ 0.0358 µM) | 0.003 (≈ 0.00826 µM) | 0.021 | 0.0082 | 3 | 1.6 | 3 | 
NC1CCN(c2c(F)cc3c(=O)c(C(=O)O)cn(C4CC4)c3c2F)C1 (stereo unspecified) |  | 0.013 (≈ 0.0372 µM) |  | 1 | 0.4 |  | 0.05 (≈ 0.143 µM) | 0.05 (≈ 0.143 µM) |  |  |  | 0.013 (≈ 0.0372 µM) | 0.029 | 0.044 | 0.25 | 6 | 15 | 
CCNCC1CCN(c2c(F)c(C)c3c(=O)c(C(=O)O)cn(C4CC4)c3c2F)C1 (stereo unspecified) | 0.1 (≈ 0.247 µM) | 0.05 (≈ 0.123 µM) | 0.1 (≈ 0.247 µM) | 14 | 3 | 0.8 (≈ 1.97 µM) | 0.2 (≈ 0.493 µM) | 0.003 (≈ 0.0074 µM) | 0.025 (≈ 0.0617 µM) | 0.006 (≈ 0.0148 µM) | 0.013 (≈ 0.0321 µM) | 0.003 (≈ 0.0074 µM) | 0.15 | 0.0071 | 3 | 1.6 | 2.8 | 
Cc1c(F)c(N2CCNCC2)cc2c1c(=O)c(C(=O)O)cn2C1CC1 | 0.013 (≈ 0.0376 µM) | 0.013 (≈ 0.0376 µM) | 0.05 (≈ 0.145 µM) | 1.5 | 0.4 | 0.2 (≈ 0.579 µM) | 0.1 (≈ 0.29 µM) | 0.05 (≈ 0.145 µM) | 0.05 (≈ 0.145 µM) | 0.1 (≈ 0.29 µM) | 0.1 (≈ 0.29 µM) | 0.025 (≈ 0.0724 µM) | 0.044 | 0.057 | 0.3 | 21 | 100 | 
O=C(O)c1cn(C2CC2)c2c(F)c(N3CCNCC3)c(F)cc2c1=O | 0.05 (≈ 0.143 µM) |  |  | 0.45 | 0.25 |  | 0.1 (≈ 0.286 µM) |  |  |  |  |  | 0.076 | 0.4 | 0.5 | 29 | 59 | 
CC1CN(c2cc3c(cc2F)c(=O)c(C(=O)O)cn3C2CC2)CCN1 (stereo unspecified) |  |  | 0.05 (≈ 0.145 µM) | 1 | 0.4 | 0.4 (≈ 1.16 µM) | 0.1 (≈ 0.29 µM) | 0.2 (≈ 0.579 µM) | 0.4 (≈ 1.16 µM) | 0.2 (≈ 0.579 µM) | 0.4 (≈ 1.16 µM) | 0.1 (≈ 0.29 µM) | 0.066 | 0.23 |  | 12 | 39 | 
Cc1c(F)c(N2CCNC(C)C2)c(F)c2c1c(=O)c(C(=O)O)cn2C1CC1 (stereo unspecified) | 0.025 (≈ 0.0662 µM) | 0.025 (≈ 0.0662 µM) | 0.05 (≈ 0.132 µM) | 0.75 | 0.4 | 0.4 (≈ 1.06 µM) | 0.1 (≈ 0.265 µM) | 0.025 (≈ 0.0662 µM) | 0.1 (≈ 0.265 µM) | 0.05 (≈ 0.132 µM) | 0.025 (≈ 0.0662 µM) | 0.013 (≈ 0.0344 µM) | 0.066 | 0.033 | 3 | 11 | 12 | 
O=C(O)c1cn(C2CC2)c2cc(N3CCNCC3)c(F)cc2c1=O [CIPROFLOXACIN] |  |  |  | 1 | 0.25 | 0.4 (≈ 1.21 µM) | 0.05 (≈ 0.151 µM) |  | 0.8 (≈ 2.41 µM) | 0.8 (≈ 2.41 µM) |  | 0.2 (≈ 0.604 µM) |  |  |  | 19 | 100 | 
CCn1cc(C(=O)O)c(=O)c2c(C)c(F)c(N3CCNCC3)c(F)c21 | 0.05 (≈ 0.142 µM) | 0.05 (≈ 0.142 µM) | 0.2 (≈ 0.569 µM) |  |  | 1.6 (≈ 4.55 µM) | 0.4 (≈ 1.14 µM) | 6.3 (≈ 17.9 µM) | 3.1 (≈ 8.82 µM) | 12.5 (≈ 35.6 µM) | 0.8 (≈ 2.28 µM) | 0.2 (≈ 0.569 µM) | 0.2 | 2.08 | 7.5 |  |  | 
NC1CCN(c2cc3c(cc2F)c(=O)c(C(=O)O)cn3C2CC2)C1 (stereo unspecified) |  | 0.025 (≈ 0.0754 µM) |  | 3.4 | 0.5 | 0.2 (≈ 0.604 µM) | 0.1 (≈ 0.302 µM) | 0.1 (≈ 0.302 µM) |  |  |  |  | 0.057 | 0.075 | 0.1 |  |  | 3.4
Cc1c(F)c(N2CCNCC2)cc2c1c(=O)c(C(=O)O)cn2-c1ccc(F)cc1F | 0.05 (≈ 0.12 µM) | 0.05 (≈ 0.12 µM) | 0.1 (≈ 0.24 µM) |  |  | 0.8 (≈ 1.92 µM) | 0.2 (≈ 0.479 µM) | 0.05 (≈ 0.12 µM) | 0.2 (≈ 0.479 µM) | 0.1 (≈ 0.24 µM) | 0.1 (≈ 0.24 µM) | 0.025 (≈ 0.0599 µM) | 0.13 | 0.076 | 3 |  |  | 
Cc1c(F)c(N2CCC(N)C2)c(Cl)c2c1c(=O)c(C(=O)O)cn2C1CC1 (stereo unspecified) | 0.05 (≈ 0.132 µM) | 0.013 (≈ 0.0342 µM) | 0.05 (≈ 0.132 µM) |  |  | 0.2 (≈ 0.527 µM) | 0.05 (≈ 0.132 µM) | 0.025 (≈ 0.0658 µM) | 0.05 (≈ 0.132 µM) | 0.05 (≈ 0.132 µM) | 0.025 (≈ 0.0658 µM) | 0.013 (≈ 0.0342 µM) | 0.05 | 0.029 | 0.3 |  |  | 
CCNCC1CCN(c2c(F)cc3c(=O)c(C(=O)O)cn(C4CC4)c3c2F)C1 (stereo unspecified) [PD-117558] |  |  | 0.1 (≈ 0.255 µM) | 4.2 | 1 | 0.4 (≈ 1.02 µM) | 0.2 (≈ 0.511 µM) |  |  | 0.025 (≈ 0.0639 µM) |  | 0.013 (≈ 0.0332 µM) | 0.13 | 0.025 | 0.25 | 2 | 3.3 | 
Cc1c(F)c(N2CCNC(C)C2)cc2c1c(=O)c(C(=O)O)cn2C1CC1 (stereo unspecified) [GREPAFLOXACIN] | 0.025 (≈ 0.0696 µM) | 0.013 (≈ 0.0362 µM) | 0.05 (≈ 0.139 µM) | 1.5 | 0.5 | 0.8 (≈ 2.23 µM) | 0.2 (≈ 0.556 µM) | 0.025 (≈ 0.0696 µM) | 0.1 (≈ 0.278 µM) | 0.05 (≈ 0.139 µM) | 0.1 (≈ 0.278 µM) | 0.025 (≈ 0.0696 µM) | 0.6 | 2.07 | 3.75 | 8 | 24 | 
